Values after ≈ are worked out from the molar mass of the structure shown.
Key:
[1] = Aqueous solubility of the compound by HPLC analysis; type: physicochemical; conditions: water
How it was run: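 Solubility determined by HPLC measurement of the concentration in saturated aqueous solutions of the compounds.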

[2] = molecular target: T1, Serine/threonine-protein kinase D2 (Homo sapiens) (UniProt Q9BZL6); assay: Inhibition of PKD2 at 30 uM by microfluidic mobility shift assay
T1 sequence (whole entry): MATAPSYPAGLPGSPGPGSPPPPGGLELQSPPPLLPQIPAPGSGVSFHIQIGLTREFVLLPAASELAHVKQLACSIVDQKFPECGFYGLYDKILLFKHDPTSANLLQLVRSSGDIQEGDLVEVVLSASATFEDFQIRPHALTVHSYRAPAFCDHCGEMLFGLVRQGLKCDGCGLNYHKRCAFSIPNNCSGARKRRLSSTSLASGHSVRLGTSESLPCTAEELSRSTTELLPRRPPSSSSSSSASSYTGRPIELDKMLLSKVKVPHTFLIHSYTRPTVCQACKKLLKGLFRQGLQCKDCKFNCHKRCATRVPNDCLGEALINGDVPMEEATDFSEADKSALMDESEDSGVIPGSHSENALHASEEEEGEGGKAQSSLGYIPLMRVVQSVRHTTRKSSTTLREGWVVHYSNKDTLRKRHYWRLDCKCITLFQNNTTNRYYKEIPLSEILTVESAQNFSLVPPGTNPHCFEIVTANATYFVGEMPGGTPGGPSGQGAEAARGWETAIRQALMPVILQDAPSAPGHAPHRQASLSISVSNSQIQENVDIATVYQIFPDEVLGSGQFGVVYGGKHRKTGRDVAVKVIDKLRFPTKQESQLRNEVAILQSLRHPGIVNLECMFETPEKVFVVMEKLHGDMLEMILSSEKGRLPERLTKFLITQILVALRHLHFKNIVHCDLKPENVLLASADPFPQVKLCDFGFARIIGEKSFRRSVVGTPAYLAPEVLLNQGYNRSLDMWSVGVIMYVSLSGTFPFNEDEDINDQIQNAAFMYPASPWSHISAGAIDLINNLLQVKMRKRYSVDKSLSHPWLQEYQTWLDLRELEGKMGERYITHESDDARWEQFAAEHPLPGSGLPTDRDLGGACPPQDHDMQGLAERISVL
How it was run: (§1)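 Single-concentration screen, singlicate, 30 uM final (diluted from 1 mM DMSO solutions), fluorescently tagged peptide substrate appropriate to each kinase, ATP at apparent Km for each protein. Phosphorylated and unphosphorylated peptides separated electrophoretically; conversion is the phosphorylated peak area over the sum of both peaks. No-inhibitor and no-ATP controls; H89 reference on each plate.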

[3] = molecular target: Mitogen-activated protein kinase 1 (Homo sapiens) (UniProt P28482); assay: Inhibition of ERK2 at 30 uM by microfluidic mobility shift assay; how it was run: as §1
[4] = molecular target: Mitogen-activated protein kinase 3 (Homo sapiens) (UniProt P27361); assay: Inhibition of ERK1 at 30 uM by microfluidic mobility shift assay; how it was run: as §1
[5] = molecular target: T2, Serine/threonine-protein kinase Chk1 (Homo sapiens) (UniProt O14757); assay: Inhibition of CHK1 at 30 uM by microfluidic mobility shift assay; how it was run: as §1
T2 sequence (whole entry): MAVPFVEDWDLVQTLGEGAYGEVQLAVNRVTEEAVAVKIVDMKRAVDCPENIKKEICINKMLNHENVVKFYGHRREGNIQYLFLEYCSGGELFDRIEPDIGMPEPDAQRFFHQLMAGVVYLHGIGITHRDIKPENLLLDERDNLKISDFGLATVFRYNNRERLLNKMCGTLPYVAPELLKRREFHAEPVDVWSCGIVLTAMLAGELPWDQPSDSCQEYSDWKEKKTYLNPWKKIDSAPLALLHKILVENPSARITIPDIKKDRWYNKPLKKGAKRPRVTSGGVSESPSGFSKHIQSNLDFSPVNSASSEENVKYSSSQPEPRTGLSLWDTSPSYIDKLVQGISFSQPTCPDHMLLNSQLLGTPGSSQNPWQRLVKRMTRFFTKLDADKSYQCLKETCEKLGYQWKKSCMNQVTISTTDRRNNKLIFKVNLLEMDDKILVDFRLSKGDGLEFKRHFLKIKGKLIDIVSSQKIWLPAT

[6] = molecular target: Insulin receptor (Homo sapiens) (UniProt P06213); assay: Inhibition of INSR at 30 uM by microfluidic mobility shift assay; how it was run: as §1
Chain of Insulin receptor (Homo sapiens) (P06213 28-758 limits assumed): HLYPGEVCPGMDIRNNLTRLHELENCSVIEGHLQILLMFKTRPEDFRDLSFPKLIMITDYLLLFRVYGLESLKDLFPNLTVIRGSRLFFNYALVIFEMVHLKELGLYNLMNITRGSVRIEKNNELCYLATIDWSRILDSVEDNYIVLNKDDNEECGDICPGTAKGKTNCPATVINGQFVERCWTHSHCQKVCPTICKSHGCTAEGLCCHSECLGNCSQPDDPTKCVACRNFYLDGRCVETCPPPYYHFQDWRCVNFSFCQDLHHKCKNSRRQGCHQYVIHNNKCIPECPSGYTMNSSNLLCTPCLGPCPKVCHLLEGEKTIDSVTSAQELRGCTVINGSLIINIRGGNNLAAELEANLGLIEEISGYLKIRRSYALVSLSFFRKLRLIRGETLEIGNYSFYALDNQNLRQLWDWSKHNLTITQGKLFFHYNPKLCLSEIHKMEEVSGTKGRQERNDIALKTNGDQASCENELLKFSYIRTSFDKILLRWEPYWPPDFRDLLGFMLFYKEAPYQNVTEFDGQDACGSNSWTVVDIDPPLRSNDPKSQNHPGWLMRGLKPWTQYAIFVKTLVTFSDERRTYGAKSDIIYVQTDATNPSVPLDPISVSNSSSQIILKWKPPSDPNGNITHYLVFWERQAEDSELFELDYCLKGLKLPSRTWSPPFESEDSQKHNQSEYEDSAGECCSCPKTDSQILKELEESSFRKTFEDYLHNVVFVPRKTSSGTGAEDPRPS
Chain of Insulin receptor (Homo sapiens) (P06213 763-1382 limits assumed): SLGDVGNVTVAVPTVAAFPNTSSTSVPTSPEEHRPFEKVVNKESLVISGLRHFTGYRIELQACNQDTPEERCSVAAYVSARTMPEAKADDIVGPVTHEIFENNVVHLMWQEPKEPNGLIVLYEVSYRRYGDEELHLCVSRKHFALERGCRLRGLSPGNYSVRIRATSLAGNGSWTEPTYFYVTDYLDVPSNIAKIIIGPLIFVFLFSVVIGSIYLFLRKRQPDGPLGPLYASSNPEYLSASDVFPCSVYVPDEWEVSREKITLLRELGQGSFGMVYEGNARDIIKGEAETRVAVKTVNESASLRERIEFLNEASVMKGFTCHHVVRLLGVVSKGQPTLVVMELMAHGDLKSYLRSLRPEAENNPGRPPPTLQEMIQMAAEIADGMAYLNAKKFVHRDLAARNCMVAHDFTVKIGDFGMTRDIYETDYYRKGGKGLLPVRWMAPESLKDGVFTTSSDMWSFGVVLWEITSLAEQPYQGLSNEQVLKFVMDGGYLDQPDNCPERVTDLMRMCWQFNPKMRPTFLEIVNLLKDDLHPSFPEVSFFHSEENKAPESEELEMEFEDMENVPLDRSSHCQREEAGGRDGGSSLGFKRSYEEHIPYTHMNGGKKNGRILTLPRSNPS

[7] = molecular target: RAC-beta serine/threonine-protein kinase (Homo sapiens) (UniProt P31751); assay: Inhibition of AKT2 at 30 uM by microfluidic mobility shift assay; how it was run: as §1
Chain of RAC-beta serine/threonine-protein kinase (Homo sapiens) (P31751 whole entry): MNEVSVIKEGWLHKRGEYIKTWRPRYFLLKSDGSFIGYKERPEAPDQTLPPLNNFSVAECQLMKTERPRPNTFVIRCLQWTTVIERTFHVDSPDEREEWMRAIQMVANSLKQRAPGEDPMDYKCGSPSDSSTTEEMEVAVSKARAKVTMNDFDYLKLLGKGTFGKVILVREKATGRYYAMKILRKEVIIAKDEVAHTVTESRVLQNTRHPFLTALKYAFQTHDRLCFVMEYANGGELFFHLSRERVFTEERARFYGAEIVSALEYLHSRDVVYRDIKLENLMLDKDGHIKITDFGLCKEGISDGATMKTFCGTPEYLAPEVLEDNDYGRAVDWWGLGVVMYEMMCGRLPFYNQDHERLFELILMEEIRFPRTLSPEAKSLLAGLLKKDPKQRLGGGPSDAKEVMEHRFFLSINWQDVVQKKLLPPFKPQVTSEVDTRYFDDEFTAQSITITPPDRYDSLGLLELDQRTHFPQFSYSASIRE

[8] = molecular target: MAP kinase-activated protein kinase 2 (Homo sapiens, UniProt P49137); assay: Inhibition of MAPKAPK2 at 30 uM by microfluidic mobility shift assay; how it was run: as §1
[9] = molecular target: T3, Tyrosine-protein kinase Lck (Homo sapiens, UniProt P06239); assay: Inhibition of LCK at 30 uM by microfluidic mobility shift assay; how it was run: as §1
[10] = molecular target: Serine/threonine-protein kinase Chk2 (Homo sapiens, UniProt O96017); assay: Inhibition of CHK2 at 30 uM by microfluidic mobility shift assay; how it was run: as §1
[11] = molecular target: Ribosomal protein S6 kinase alpha-5 (Homo sapiens) (UniProt O75582); assay: Inhibition of MSK1 at 30 uM by microfluidic mobility shift assay; how it was run: as §1
[12] = molecular target: T4, Tyrosine-protein kinase ABL1 (Homo sapiens, UniProt P00519); assay: Inhibition of ABL at 30 uM by microfluidic mobility shift assay; how it was run: as §1
T4 sequence (P00519 whole entry): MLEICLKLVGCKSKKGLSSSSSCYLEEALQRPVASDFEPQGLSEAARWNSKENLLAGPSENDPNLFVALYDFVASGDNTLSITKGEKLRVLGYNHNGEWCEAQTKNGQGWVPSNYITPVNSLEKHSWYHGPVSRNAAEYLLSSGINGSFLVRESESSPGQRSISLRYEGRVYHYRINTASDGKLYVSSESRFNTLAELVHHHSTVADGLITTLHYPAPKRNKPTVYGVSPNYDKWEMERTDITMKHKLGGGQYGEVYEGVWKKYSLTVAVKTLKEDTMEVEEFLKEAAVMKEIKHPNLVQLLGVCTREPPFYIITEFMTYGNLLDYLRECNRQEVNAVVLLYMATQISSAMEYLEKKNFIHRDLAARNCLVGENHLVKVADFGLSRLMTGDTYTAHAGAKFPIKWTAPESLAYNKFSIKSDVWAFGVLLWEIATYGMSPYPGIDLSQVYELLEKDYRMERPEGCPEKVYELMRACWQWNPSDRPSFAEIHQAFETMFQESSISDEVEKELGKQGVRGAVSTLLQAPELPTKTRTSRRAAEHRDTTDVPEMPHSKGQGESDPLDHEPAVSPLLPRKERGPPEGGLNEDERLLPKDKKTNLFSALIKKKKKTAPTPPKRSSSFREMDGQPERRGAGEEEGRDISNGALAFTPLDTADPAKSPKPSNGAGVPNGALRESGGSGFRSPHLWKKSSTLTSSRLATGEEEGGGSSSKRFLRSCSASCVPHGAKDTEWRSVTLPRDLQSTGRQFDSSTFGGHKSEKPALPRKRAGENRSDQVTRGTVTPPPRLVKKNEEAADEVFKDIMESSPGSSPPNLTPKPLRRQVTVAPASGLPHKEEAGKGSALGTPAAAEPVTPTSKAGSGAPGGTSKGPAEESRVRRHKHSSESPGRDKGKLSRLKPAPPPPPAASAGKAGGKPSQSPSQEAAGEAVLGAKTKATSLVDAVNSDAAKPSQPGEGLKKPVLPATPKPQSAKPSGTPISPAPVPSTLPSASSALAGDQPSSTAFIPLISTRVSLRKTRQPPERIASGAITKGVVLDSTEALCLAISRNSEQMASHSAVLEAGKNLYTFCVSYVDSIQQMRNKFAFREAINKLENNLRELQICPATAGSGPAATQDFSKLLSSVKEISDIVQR

[13] = Inhibition of PKA at 30 uM by microfluidic mobility shift assay; how it was run: as §1
[14] = molecular target: T5, Tyrosine-protein kinase Lyn (Homo sapiens, UniProt P07948); assay: Inhibition of LYN at 30 uM by microfluidic mobility shift assay; how it was run: as §1
Target sequence in this assay (P07948 2-512 limits assumed): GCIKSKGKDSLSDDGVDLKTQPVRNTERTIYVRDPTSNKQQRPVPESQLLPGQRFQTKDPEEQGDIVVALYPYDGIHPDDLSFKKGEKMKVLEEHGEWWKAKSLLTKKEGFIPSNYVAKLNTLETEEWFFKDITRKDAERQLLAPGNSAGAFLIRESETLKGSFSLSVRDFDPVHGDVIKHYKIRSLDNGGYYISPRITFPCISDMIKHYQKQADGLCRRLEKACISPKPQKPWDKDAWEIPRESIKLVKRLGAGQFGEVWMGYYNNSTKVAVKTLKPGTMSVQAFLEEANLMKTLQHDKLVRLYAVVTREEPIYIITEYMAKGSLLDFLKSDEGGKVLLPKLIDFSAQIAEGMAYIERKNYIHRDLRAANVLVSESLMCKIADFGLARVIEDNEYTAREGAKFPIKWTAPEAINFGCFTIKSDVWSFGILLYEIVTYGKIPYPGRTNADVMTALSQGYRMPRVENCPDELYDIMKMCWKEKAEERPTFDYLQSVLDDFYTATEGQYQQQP

[15] = molecular target: T6, Proto-oncogene tyrosine-protein kinase Src (Homo sapiens, UniProt P12931); assay: Inhibition of SRC at 30 uM by microfluidic mobility shift assay; how it was run: as §1
T6 sequence (P12931 2-536 limits assumed): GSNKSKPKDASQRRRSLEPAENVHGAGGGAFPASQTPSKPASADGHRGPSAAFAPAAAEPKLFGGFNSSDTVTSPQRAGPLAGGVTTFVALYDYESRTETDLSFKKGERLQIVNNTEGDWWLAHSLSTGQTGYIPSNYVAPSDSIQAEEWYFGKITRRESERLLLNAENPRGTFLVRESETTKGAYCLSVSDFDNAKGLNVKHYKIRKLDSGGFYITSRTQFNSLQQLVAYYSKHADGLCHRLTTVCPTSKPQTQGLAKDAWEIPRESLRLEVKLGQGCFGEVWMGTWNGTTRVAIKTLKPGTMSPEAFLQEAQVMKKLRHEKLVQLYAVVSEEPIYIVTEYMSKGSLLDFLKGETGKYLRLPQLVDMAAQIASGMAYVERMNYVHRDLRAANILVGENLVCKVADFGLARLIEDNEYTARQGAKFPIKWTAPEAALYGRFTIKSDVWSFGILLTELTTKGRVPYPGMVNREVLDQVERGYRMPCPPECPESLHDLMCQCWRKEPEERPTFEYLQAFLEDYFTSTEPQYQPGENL

[16] = molecular target: T7, Aurora kinase A (Homo sapiens) (UniProt O14965); assay: Inhibition of AurA at 30 uM by microfluidic mobility shift assay; how it was run: as §1
T7 sequence (whole entry): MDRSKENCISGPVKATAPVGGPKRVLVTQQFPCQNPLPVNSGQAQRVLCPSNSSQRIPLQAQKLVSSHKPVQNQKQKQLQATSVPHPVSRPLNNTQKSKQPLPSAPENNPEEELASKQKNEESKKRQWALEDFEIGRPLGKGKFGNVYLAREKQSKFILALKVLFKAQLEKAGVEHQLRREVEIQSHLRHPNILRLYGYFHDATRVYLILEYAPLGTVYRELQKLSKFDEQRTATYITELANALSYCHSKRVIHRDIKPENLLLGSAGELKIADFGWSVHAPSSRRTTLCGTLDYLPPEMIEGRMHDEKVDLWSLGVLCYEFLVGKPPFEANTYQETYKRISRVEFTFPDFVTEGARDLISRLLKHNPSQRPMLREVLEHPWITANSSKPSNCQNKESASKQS

[17] = molecular target: T8, Mitogen-activated protein kinase 14 (Homo sapiens, UniProt Q16539); assay: Inhibition of p38alpha at 30 uM by microfluidic mobility shift assay; how it was run: as §1
T8 sequence (Q16539 whole entry): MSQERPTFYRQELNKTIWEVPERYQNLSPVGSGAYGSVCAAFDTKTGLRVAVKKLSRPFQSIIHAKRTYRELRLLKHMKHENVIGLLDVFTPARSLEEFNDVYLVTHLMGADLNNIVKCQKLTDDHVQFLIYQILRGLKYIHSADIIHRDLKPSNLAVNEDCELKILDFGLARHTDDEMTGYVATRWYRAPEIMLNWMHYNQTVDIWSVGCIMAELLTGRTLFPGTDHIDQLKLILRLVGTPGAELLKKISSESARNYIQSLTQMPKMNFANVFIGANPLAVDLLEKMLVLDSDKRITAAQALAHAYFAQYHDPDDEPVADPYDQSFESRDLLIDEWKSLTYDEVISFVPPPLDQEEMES

[18] = molecular target: Glycogen synthase kinase-3 beta (Homo sapiens) (UniProt P49841); assay: Inhibition of GSK3B at 30 uM by microfluidic mobility shift assay; how it was run: as §1
[19] = molecular target: RAC-alpha serine/threonine-protein kinase (Homo sapiens) (UniProt P31749); assay: Inhibition of AKT1 at 30 uM by microfluidic mobility shift assay; how it was run: as §1
[20] = molecular target: T9, Tyrosine-protein kinase Fyn (Homo sapiens, UniProt P06241); assay: Inhibition of FYN at 30 uM by microfluidic mobility shift assay; how it was run: as §1
Target sequence in this assay (P06241 2-537 limits assumed): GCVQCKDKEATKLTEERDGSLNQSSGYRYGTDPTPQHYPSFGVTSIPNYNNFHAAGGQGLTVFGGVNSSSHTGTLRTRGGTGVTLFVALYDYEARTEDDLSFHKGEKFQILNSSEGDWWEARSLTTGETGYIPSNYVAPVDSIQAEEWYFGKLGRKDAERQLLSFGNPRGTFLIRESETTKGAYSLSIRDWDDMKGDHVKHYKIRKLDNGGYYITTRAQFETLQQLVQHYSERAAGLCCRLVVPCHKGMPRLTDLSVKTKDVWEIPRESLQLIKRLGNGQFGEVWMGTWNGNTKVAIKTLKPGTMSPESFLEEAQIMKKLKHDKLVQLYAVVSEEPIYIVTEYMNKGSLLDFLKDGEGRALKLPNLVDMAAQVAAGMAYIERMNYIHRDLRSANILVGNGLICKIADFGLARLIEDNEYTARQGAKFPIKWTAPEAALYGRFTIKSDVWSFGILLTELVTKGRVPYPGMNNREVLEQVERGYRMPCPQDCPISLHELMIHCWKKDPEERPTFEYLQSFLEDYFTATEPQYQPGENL

[21] = molecular target: T10, MAP kinase-activated protein kinase 5 (Homo sapiens) (UniProt Q8IW41); assay: Inhibition of PRAK1 at 30 uM by microfluidic mobility shift assay; how it was run: as §1
T10 sequence (whole entry): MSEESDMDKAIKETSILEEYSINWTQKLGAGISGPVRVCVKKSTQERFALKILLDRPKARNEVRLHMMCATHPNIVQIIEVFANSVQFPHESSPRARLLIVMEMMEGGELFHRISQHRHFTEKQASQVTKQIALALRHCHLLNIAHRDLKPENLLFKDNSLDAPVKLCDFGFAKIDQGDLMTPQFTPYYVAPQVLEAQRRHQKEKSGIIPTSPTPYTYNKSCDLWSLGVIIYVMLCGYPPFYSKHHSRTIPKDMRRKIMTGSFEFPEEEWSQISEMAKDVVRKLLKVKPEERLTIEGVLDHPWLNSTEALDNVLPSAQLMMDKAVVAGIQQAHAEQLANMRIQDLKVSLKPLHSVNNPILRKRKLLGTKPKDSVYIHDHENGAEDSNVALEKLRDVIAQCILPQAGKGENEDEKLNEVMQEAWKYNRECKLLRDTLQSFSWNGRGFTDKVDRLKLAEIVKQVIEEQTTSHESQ

[22] = molecular target: Ribosomal protein S6 kinase alpha-1 (Homo sapiens) (UniProt Q15418); assay: Inhibition of RSK1 at 30 uM by microfluidic mobility shift assay; how it was run: as §1
[23] = molecular target: T6, Proto-oncogene tyrosine-protein kinase Src; assay: Inhibition of SRC by microfluidic mobility shift assay
How it was run: (§2)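 IC50 determined in the mobility shift format: a fluorescently tagged peptide substrate appropriate to each kinase, ATP at its apparent Km for each protein, and electrophoretic separation of phospho and unphosphorylated peptide. Percent conversion is the ratio of the phosphopeptide peak area to the total peak area. Controls were no inhibitor and no ATP.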

[24] = molecular target: T5, Tyrosine-protein kinase Lyn; assay: Inhibition of LYN by microfluidic mobility shift assay; how it was run: as §2
[25] = molecular target: T3, Tyrosine-protein kinase Lck; assay: Inhibition of LCK by microfluidic mobility shift assay; how it was run: as §2
[26] = molecular target: T8, Mitogen-activated protein kinase 14; assay: Inhibition of p38alpha by microfluidic mobility shift assay; how it was run: as §2
MCF7 = assay: Growth inhibition of human MCF7 cells at 0.039 uM; type: functional; conditions: read-out: GI
[27] = molecular target: T9, Tyrosine-protein kinase Fyn; assay: Inhibition of FYN by microfluidic mobility shift assay; how it was run: as §2
[28] = molecular target: T4, Tyrosine-protein kinase ABL1; assay: Inhibition of ABL by microfluidic mobility shift assay; how it was run: as §2

Row | SMILES | solubility [1] | inhibition [2] | inhibition [3] | inhibition [4] | inhibition [6] | inhibition [7] | inhibition [8] | inhibition [9] | inhibition [10] | inhibition [11] | inhibition [12] | inhibition [13] | inhibition [14] | inhibition [15] | inhibition [16] | inhibition [17] | inhibition [18] | inhibition [19] | inhibition [20] | inhibition [21] | also measured
1 | Cc1cc2c(c(N)nn2C)c(N2CCN(C)CC2)n1 | 1160 µg/mL (≈ 4.47 mM) | – | – | – | – | – | – | – | – | – | – | – | – | – | – | – | – | – | – | – | –
2 | Cc1cc2nn(-c3ccccc3)c(N)c2c(=O)[nH]1 | 69 µg/mL (≈ 0.287 mM) | -1% | 7% | 7% | 4% | 1% | -4% | 24% | -4% | 4% | 20% | -8% | 9% | 26% | 6% | 26% | 9% | 5% | 22% | 5% | inhibition [5]: -9%
3 | Nc1n[nH]c2cc(C3CCNCC3)[nH]c(=O)c12 | 2340 µg/mL (≈ 10 mM) | – | – | – | – | – | – | – | – | – | – | – | – | – | – | – | – | – | – | – | –
4 | Cn1nc(N)c2c(=O)[nH]c(C3CCNCC3)cc21 | > 15000 µg/mL | – | – | – | – | – | – | – | – | – | – | – | – | – | – | – | – | – | – | – | –
5 | Nc1c2c(=O)[nH]c(-c3ccccc3)cc2nn1-c1ccccc1 | < 1 µg/mL | 23% | 12% | 20% | 2% | -1% | 2% | 90% | -8% | 13% | 96% | -10% | 96% | 98% | 61% | 79% | 29% | -2% | 96% | 22% | inhibition [22]: 38%; IC50 [23]: 870 nM; IC50 [24]: 1400 nM; IC50 [25]: 4800 nM; IC50 [26]: 8700 nM; inhibition of growth at 0.039 µM (MCF7): 35%; IC50 [27]: 1300 nM; IC50 [28]: 1500 nM

Reference: ChEMBL document CHEMBL1811853, “Design and evaluation of 3-aminopyrazolopyridinone kinase inhibitors inspired by the natural product indirubin” (Bioorg Med Chem, 2011)
